Results on nine molecules are retold here after paper PMC3076219 (European journal of immunology, 2009).

The test system of assay [1] is monocytes. Description: Calcium mobilization in monocytes. The format is cell-based, human. The following applies: ATP or WKYMVm first, then LL-37; Fig. 7D. The method in brief: (§1)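 Peripheral blood monocytes (kit-isolated from PBMC, CD14-checked) or THP-1 cells at 10^7/mL were loaded with 5 µM Indo-1-AM for 7 min at 37 °C, then held 10 min at RT and washed in cold PBS. Cells were run at 2×10^6/mL in KRP (PBS, 1.5 mM CaCl2, 1.5 mM MgSO4). After baseline they got a first stimulus, then a second. Flow cytometry used 351 nm excitation and the 405:485 nm ratio, gating live cells. Three independent experiments.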
Background: Calcium assays in cells follow changes in intracellular calcium, usually with a dye or a luminescent sensor.

The test system of assay [2] is CXCR2. Description: CXCR2 surface expression on neutrophils, flow cytometry. The format is cell-based, human. The following applies: 3h. A general note: Flow cytometry measures light scatter and fluorescence of single cells or particles in a stream.
The test system of assay [3] is THP-1 cells. Description: Calcium mobilization in THP-1 cells. Type of assay: cell-based. The following applies: THP-1; Fig. 7C. The method in brief: as §1
Assay [4] deals with CXCR2. Description: CXCR2 surface expression on monocytes. Type of assay: cell-based, human. The following applies: Supporting information Fig. 2.
Assay [5] deals with neutrophils. Description: Cross-desensitization of calcium mobilization of neutrophils. Type of assay: cell-based, human.
The subject of assay [6] is neutrophils. Description: Calcium mobilization of neutrophils. Type of assay: cell-based, human. The following applies: ATP 5 µM; for [Ca2+]i time of decline to baseline: fMLF 100 nM, CXCL8 10 nM, Fig. 3A.
The test system of assay [7] is CXCR1. Description: CXCR1 surface expression on neutrophils, flow cytometry. Type of assay: cell-based, human. The following applies: 3h. An outline of the steps: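 Human blood neutrophils were isolated by dextran sedimentation and Ficoll (>95% CD16+) and held at 5×10^6/mL in RPMI 1640 with 1% FBS. They were treated 3h with a dose series (test peptide 1–10 µM; chemokines 1, 5, 10, 50 nM) or with 5 µM for 0.5–3h. Cells were blocked in 10% human serum and stained with anti-CXCR1-APC/anti-CXCR2-FITC or anti-P2X7-FITC, plus anti-CD16. Read-out was flow cytometry GMFI.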

The test system of assay [8] is monocytes. Description: Migration of monocytes, 24-well Transwell. Type of assay: cell-based, human. The following applies: LL-37 5 µM, CXCL1 50 nM, WKYMVm 5 µM, ATP 50 µM, BzATP 50 µM; 90 min, 37°C; Fig. 7F. The method in brief:
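CFSE-labelled monocytes or THP-1 cells (5 µM, 5 min RT) at 2×10^6/mL in phenol-red-free RPMI 1640 with 1% FBS went in the Transwell upper chamber (3-µm pores). Stimuli in the lower chamber included CXCL1 50 nM, WKYMVm 5 µM and ATP/BzATP 50 µM. Cells were used with or without 20 min preincubation with 10 µM CXCR2 antagonist. Incubation at 37 °C lasted 90 min for monocytes and 2 h for THP-1. Lower-well cells were read at 495 nm against a standard curve, in quadruplicate.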

The test system of assay [9] is P2X7. The following applies: P2X7 receptor blockers; monocytes; ref [14]; cited from earlier work.
For assay [10], the system named is CXCR2. The following applies: ref [33], [34]; cited from earlier work.
Assay [11] concerns CXCR2. Description: Confocal analysis of CXCR2 internalization in neutrophils. The format is cell-based, human. The following applies: CXCL7 50 nM or CXCL1 50 nM, 60 min, 37°C; data not shown. An outline of the steps: (§2)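 Neutrophils came from citrated donor blood by dextran sedimentation and Ficoll gradient. […] Cells were fixed in 2% paraformaldehyde, permeabilised with saponin and blocked with human serum. Anti-CXCR1 or anti-CXCR2 mAb (4°C), then Alexa 488 anti-mouse IgG, DAPI mount, confocal imaging; three independent experiments.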

Assay [12] has as its system CXCR1. Description: Confocal analysis of CXCR1 internalization in neutrophils. Type of assay: cell-based, human. The following applies: CXCL7 50 nM or CXCL1 50 nM, 60 min, 37°C; data not shown. The method in brief:
as §2

Where [13] appears, read: ATP 30 µM, 300 µM, 3000 µM, Fig. 2C.
Setting [14] is: fMLF 50 nM, 100 nM, 200 nM, Fig. 2A.

Turning to `Nc1ncnc2c1ncn2[C@@H]1O[C@H](COP(=O)(O)OP(=O)(O)OP(=O)(O)O)[C@@H](O)[C@H]1O` [ATP, reference compound], the “cross-block of LL-37 stimulated calcium mobilization in monocytes” value in [1] was “neither ATP nor WKYMVm cross-block LL-37 stimulated calcium mobilization”. Also, in assay [2] (setting [13]), the CXCR2 surface expression entry was “no down-regulation of either CXCR1 or CXCR2”. The “block of LL-37 induced calcium mobilization by ATP / BzATP” value in assay [3] is on record as “able to partially block”. Besides, the “CXCR2 down-regulation on monocytes” value in assay [4] is “but not ATP or BzATP, all down-regulate CXCR2”. Also, in assay [5] (ATP first, then LL-37, Supporting information Fig. 3A-B), the “cross-desensitization of LL-37 response by ATP” value is on record as “unable to block calcium mobilization stimulated by LL-37 in neutrophils”. In addition, the “[Ca2+]i time of decline to baseline” value in assay [6] is at most 200 s. Also, the “calcium flux response in the absence of extracellular Ca2+” value in [6] (PBS without calcium and magnesium, LL-37 5 µM, WKYMVm 5 µM, Fig. 3C) was “only the WKYMVm peptide is capable of generating a calcium flux response”. In addition, the CXCR1 surface expression entry in [7] (setting [13]) was “no down-regulation of either CXCR1 or CXCR2”. Besides, in [8], the “stimulation of migration of monocytes” value is “only LL-37 stimulated migration of monocytes”.

As to `Nc1ncnc2c1ncn2[C@@H]1O[C@H](COP(=O)(O)OP(=O)(O)OP(=O)(O)O)[C@@H](OC(=O)c2ccc(C(=O)c3ccccc3)cc2)[C@H]1O` [BzATP], the “block of LL-37 induced calcium mobilization by ATP / BzATP” value in assay [3] was “not BzATP was able to partially block”. The “CXCR2 down-regulation on monocytes” value in assay [4] is recorded as “but not ATP or BzATP, all down-regulate CXCR2”. Moreover, the “stimulation of migration of monocytes” value in [8] is given as “only LL-37 stimulated migration of monocytes”.

In the case of `CN([C@@H](Cc1ccc(OS(=O)(=O)c2cccc3cnccc23)cc1)C(=O)N1CCN(c2ccccc2)CC1)S(=O)(=O)c1cccc2cnccc12` [KN62], the “block of LL-37-induced release of IL-1β” value in [9] is “did not completely block the release of IL-1β”.

Take `Nc1ncnc2c1ncn2[C@@H](C=O)O[C@@H](C=O)COP(=O)(O)OP(=O)(O)OP(=O)(O)O` [oxATP]: the “block of LL-37-induced release of IL-1β” value in assay [9] is on record as “did not completely block the release of IL-1β”.

CXCL2: CXC chemokine: the “affinity for CXCR2” value in [10] was “high affinity”.

In the case of CXCL3: CXC chemokine, the “affinity for CXCR2” value in assay [10] was “high affinity”.

As to CXCL5: CXC chemokine, the “affinity for CXCR2” value in assay [10] is “high affinity”.

As to fMLF [reference compound], in [2] (setting [14]), the CXCR2 surface expression result is “caused down-regulation of both CXCR2 and CXCR1 expression with similar kinetics”. Also, the “[Ca2+]i time of decline to baseline” value in assay [6] is on record as at most 200 s. Further, the CXCR1 surface expression entry in assay [7] (setting [14]) was “caused down-regulation of both CXCR2 and CXCR1 expression with similar kinetics”.

B1: CXCL7: recombinant human chemokine, rather CXCR2 specific (protein, UniProt P02775 59-128, looked up)
Neutrophil-activating peptide …: AELRCMCIKTTSGIHPKNIQSLEVIGKGTHCNQVEVIATLKDGRKICLDPDAPRIKKIVQKKLAGDESAD
modifications: Neutrophil-activating peptide 2
For B1, in assay [11], the “CXCR2 translocation (internalization)” value is “caused only CXCR2 receptor translocation to the cytoplasm”. In addition, in assay [10], the “affinity for CXCR2” value is reported as “high affinity”. Also, in [5] (data not shown), the “cross-desensitization of response to fMLF by LL-37, CXCL7, CXCL1” value is reported as “do not cross-sensitize fMLF stimulation”. For the same molecule, the “CXCR1 down-regulation at higher dose” value in assay [7] (50 nM) is “down-regulate CXCR1 at higher doses”. Besides, the “CXCR1 surface expression, chemokine treated” value in assay [7] (1 nM, 5 nM, 10 nM (50 nM), Fig. 2E-G) is listed as “less discriminatory towards CXCR2 compared to LL-37”. Also, the “CXCR1 translocation (internalization)” value in assay [12] is “caused only CXCR2 receptor translocation to the cytoplasm”.
